Experimental data as given in ChEMBL document CHEMBL1147632, “2-(N-acyl) and 2-N-acyl-N(6)-substituted analogues of adenosine and their affinity at the human adenosine receptors” (Bioorg Med Chem Lett, 2004).

Tests used:
[1] = target: T1, Adenosine receptor A2b (Homo sapiens) (UniProt P29275); assay: Potency NECA-induced signal mediated by human A2B receptor in CHO cells at 100 uM; assay type: cell-based
T1 sequence (whole entry): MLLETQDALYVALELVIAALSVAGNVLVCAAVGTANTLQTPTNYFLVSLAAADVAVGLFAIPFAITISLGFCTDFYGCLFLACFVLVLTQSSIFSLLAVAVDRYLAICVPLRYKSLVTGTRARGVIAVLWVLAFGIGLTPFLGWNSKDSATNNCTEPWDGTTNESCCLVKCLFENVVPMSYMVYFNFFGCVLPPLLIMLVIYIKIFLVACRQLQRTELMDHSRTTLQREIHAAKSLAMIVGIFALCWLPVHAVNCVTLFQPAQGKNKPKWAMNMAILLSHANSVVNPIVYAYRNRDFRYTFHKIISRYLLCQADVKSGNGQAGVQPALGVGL
Summary of the method: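 Adenylyl cyclase activation measured in membranes from CHO cells stably transfected with human A2B receptor; test compounds at […], response expressed as percent of maximal NECA signal.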

Adenosine receptor A3 = target: T2, Adenosine receptor A3 (Homo sapiens, UniProt P0DMS8); assay: Displacement of [3H]NECA from human adenosine A3 receptor in stably transfected HEK cells; assay type: cell-based, HEK293
T2 sequence (P0DMS8 whole entry): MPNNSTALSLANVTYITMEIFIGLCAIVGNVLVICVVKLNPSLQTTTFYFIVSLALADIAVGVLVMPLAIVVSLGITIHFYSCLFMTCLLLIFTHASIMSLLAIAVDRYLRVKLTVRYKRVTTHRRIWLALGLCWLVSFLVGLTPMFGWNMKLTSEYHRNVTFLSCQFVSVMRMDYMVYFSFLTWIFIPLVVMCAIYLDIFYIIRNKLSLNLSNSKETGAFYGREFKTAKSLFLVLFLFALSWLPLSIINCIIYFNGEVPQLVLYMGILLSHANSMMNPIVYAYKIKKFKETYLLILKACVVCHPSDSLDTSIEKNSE
Summary of the method: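 Competition for specific [³H]NECA binding at human recombinant A3 receptor stably transfected into HEK cells; Ki reported in nM.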

Adenosine receptor A1 = target: T3, Adenosine receptor A1 (Homo sapiens, UniProt P30542); assay: Displacement of [3H]CCPA from human adenosine A1 receptor expressed in CHO cells; assay type: cell-based
T3 sequence (P30542 whole entry): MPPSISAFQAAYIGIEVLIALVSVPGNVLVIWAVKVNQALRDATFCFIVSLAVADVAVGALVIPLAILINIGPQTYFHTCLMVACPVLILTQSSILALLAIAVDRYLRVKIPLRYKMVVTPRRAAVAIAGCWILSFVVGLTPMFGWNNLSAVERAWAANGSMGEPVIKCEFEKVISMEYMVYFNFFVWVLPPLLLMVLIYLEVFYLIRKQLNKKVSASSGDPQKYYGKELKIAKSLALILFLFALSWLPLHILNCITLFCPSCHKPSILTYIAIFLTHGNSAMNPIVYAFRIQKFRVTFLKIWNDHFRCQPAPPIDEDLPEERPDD

Adenosine receptor A2a = Adenosine receptor A2a (Homo sapiens, UniProt P29274); assay: Displacement of [3H]NECA from human adenosine A2A receptor in stably transfected CHO cells; assay type: cell-based
Sequence of Adenosine receptor A2a (P29274 whole entry): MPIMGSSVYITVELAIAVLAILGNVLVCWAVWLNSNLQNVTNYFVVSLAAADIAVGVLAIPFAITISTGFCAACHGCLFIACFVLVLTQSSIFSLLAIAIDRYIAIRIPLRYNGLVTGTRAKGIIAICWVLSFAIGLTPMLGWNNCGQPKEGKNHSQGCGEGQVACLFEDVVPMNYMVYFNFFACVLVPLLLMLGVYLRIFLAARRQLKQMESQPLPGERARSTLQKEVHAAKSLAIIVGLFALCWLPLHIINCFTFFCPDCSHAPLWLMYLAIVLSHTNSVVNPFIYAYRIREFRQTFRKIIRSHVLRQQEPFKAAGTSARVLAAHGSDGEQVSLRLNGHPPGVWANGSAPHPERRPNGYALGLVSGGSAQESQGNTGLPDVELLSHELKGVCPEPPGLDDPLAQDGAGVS
Summary of the method: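 Radioligand displacement of specific [³H]NECA binding to human recombinant A2A receptor stably expressed in CHO cells; affinity given as Ki (nM).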

[2] = target: Adenosine receptors; A1 & A2a (Homo sapiens) (UniProt P30542+P29274); assay: Ratio of binding affinity for adenosine A2A receptor to adenosine A1 receptor; assay type: protein assay
Sequence of Adenosine receptors; A1 & A2a (Homo sapiens) (P29274 whole entry, looked up, one chain of several): as the sequence (P29274 whole entry) above

[3] = target: Adenosine receptors; A1 & A3 (Homo sapiens) (UniProt P30542+P0DMS8); assay: Ratio of binding affinity for adenosine A3 receptor to adenosine A1 receptor; assay type: protein assay

| Potency [1] | Ki (Adenosine receptor A3) | Ki (Adenosine receptor A1) | Ki (Adenosine receptor A2a) | Ratio [2] | Ratio [3] | Compound |
| --- | --- | --- | --- | --- | --- | --- |
| < 20% |  |  |  |  |  | OC[C@H]1O[C@@H](n2cnc3c(NC4CCCC4)nc(Cl)nc32)[C@H](O)[C@@H]1O |
| < 20% | 1060 nM | 733 nM | 1940 nM | 3 | 1.4 | Nc1nc(NC(=O)CCCC2CCCCC2)nc2c1ncn2[C@@H]1O[C@H](CO)[C@@H](O)[C@H]1O |
| < 20% | 1040 nM | 252 nM | 2000 nM | 8 | 4 | Nc1nc(NC(=O)CCC2CCCC2)nc2c1ncn2[C@@H]1O[C@H](CO)[C@@H](O)[C@H]1O |
| < 20% | 900 nM | 70.7 nM | 4100 nM | 58 | 13 | Nc1nc(NC(=O)/C=C/c2ccccc2)nc2c1ncn2[C@@H]1O[C@H](CO)[C@@H](O)[C@H]1O |
| < 20% | 1010 nM | 5450 nM | 10800 nM | 2 | 0.2 | CCNC(=O)[C@H]1O[C@@H](n2cnc3c(N)nc(NC(=O)CCC4CCCC4)nc32)[C@H](O)[C@@H]1O |
| < 20% | 181 nM | 207 nM | 7750 nM | 37 | 0.9 | CCNc1nc(NC(=O)CC2CCCCC2)nc2c1ncn2[C@@H]1O[C@H](CO)[C@@H](O)[C@H]1O |
| < 20% | 1410 nM | 31.8 nM | 2180 nM | 69 | 44 | O=C(CCC1CCCC1)Nc1nc(NC2CCCC2)c2ncn([C@@H]3O[C@H](CO)[C@@H](O)[C@H]3O)c2n1 |
| < 20% | 1230 nM | 342 nM | 2410 nM | 7 | 4 | Nc1nc(NC(=O)CC2CCCCC2)nc2c1ncn2[C@@H]1O[C@H](CO)[C@@H](O)[C@H]1O |
| < 20% | 2710 nM | 432 nM | 4570 nM | 11 | 6 | Nc1nc(NC(=O)CCc2ccccc2)nc2c1ncn2[C@@H]1O[C@H](CO)[C@@H](O)[C@H]1O |
| < 20% | 2760 nM | 1620 nM | 1780 nM | 1.1 | 1.7 | Nc1nc(NC(=O)C2CCCCC2)nc2c1ncn2[C@@H]1O[C@H](CO)[C@@H](O)[C@H]1O |
| < 20% | 1250 nM | 20.7 nM | 5660 nM | 273 | 60 | O=C(CCc1ccccc1)Nc1nc(NC2CCCC2)c2ncn([C@@H]3O[C@H](CO)[C@@H](O)[C@H]3O)c2n1 |
